High-throughput results deposited in PubChem BioAssay by Sanford-Burnham Center for Chemical Genomics.
SENP1 FRET inh: blocks the human SENP1 SUMO protease catalytic domain. AID 624204. recombinant SENP1 catalytic domain, CyPet-SUMO1-YPet FRET cleavage. inhibition, % at 10 µM. actives 0.21% (n = 360,000). Q9P0U3;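 active means inhibition at least 30% at 10 µM, raw YFP signal under a set limit, fluorescence ratio 0.5 to 1.5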;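 further: 0% = enzyme with DMSO and 100% = no enzyme wells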
Target sequence (Q9P0U3 419-644 limits assumed): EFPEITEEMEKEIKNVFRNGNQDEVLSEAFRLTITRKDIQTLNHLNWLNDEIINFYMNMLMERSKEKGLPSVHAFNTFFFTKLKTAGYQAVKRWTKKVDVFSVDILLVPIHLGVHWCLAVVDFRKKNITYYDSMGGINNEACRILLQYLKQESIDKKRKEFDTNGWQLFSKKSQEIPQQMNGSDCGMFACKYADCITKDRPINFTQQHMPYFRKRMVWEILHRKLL
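Assay system: hSENP1 catalytic domain, recombinant. Amount: SENP1 enzyme, 20 pM final. Schedule: 50 min reaction, RT, dark. Technique: FRET, CFP and YFP emission. Control set: no-enzyme wells low, DMSO-plus-enzyme wells high control.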
SENP6 inh: blocks the human protease SENP6. Recombinant SENP6 catalytic domain, aminoluciferin luminescence. inhibition, % at 10 µM. actives 1.8% (n = 330,000). AID 2599;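 active means inhibition above about 50% at the single tested dose, limit read from the data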;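 further: plate controls were DMSO wells with enzyme for no effect and DMSO wells lacking enzyme for full effect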
SENP7 inh: SENP7 protease inhibition. Q9BQF6. recombinant SENP7, Z-RLRGG-aminoluciferin luminescence, 40 min. inhibition, % at 5 µM. actives 1.5% (n = 330,000). AID 434973;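 active means inhibition above about 50% at the single test dose, limit read from the data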;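 further: plate controls were DMSO with enzyme for no effect and no enzyme buffer wells for full effect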
SENP8 block-1: inhibitors of human SENP8 protease; Q96LD8; purified SENP8, Z-RLRGG-aminoluciferin cleavage, luminescence; inhibition, % at 10 µM; actives 1.2% (n = 330,000); AID 2540; in the data active means inhibition above about 50%
Target sequence (Q96LD8 whole entry, looked up): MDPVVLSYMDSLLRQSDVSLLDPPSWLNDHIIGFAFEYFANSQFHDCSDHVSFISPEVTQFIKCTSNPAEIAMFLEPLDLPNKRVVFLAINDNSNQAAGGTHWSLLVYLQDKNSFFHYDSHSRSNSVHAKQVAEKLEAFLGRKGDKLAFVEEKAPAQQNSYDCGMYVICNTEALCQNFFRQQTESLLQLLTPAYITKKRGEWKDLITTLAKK
SENP8 block-2: inhibitors of human SENP8 protease; recombinant SENP8, Nedd8 substrate fluorescence; AID 602440; actives 0.64% (n = 360,000); Q96LD8; inhibition, % at 20 µM; in the data active means inhibition mostly above about 40%, no sharp cut-off; inactive means mostly below about 27%
SENP1 conf: SENP1 (human) inhibition, single concentration confirmation; inhibition, % at 10 µM; AID 651678; shares compounds with SENP1 FRET inh; recombinant SENP1, CyPet-SUMO1-YPet FRET cleavage; actives 34% (n = 520); in the data active means inhibition mostly above about 35%, no sharp cut-off; inactive means mostly below about 32%;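 further: 0% = enzyme with DMSO and 100% = no enzyme control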
SENP1 kin conf: confirmation of human SENP1 SUMO protease inhibitors, kinetic | recombinant SENP1, CyPet-SUMO1-YPet FRET kinetic cleavage | inhibition, % at 10 µM | actives 26% (n = 520) | shares compounds with SENP1 FRET inh | AID 651690; in the data active means inhibition mostly above about 32%, no sharp cut-off; inactive means mostly below about 29%;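 further: 0% = DMSO with enzyme and 100% = no enzyme substrate only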
* = called active by the depositor; i = inactive; / = not tested or not shown. The list is not random: actives were taken first. Their share in the collection is about 2.5%.

SMILES	SENP1 FRET inh	SENP6 inh	SENP7 inh	SENP8 block-1	SENP8 block-2	SENP1 conf	SENP1 kin conf
Cc1ccc(NC(=O)C(c2ccccc2)N2CCN(CC(=O)N3CCOCC3)CC2)cc1Cl (centres undefined)	0	9	6	2	10	/	/
Nc1ccc2c(c1)C(=O)N(CCCC(=O)O)C2=O	74*	-1	3	0	14	56*	28
CCOc1ccc(N2C(=O)C(Cl)=C(Nc3ccccc3O)C2=O)cc1	36*	41	-9	24	6	28	14
Clc1ccc(NN(Cc2ccncc2)c2ccc(Cl)cc2)cc1	2	/	/	/	10	/	/
Fc1ccc(C2=CC(c3cccs3)n3nnnc3N2)cc1 (centres undefined)	33*	-5	-3	-1	-20	10	11
Cc1sc2c(c1C)CN(C(C)(C)C)CN2C(=O)c1ccccc1	7	30	1	7	-31	/	/
COc1cc(/C=C/C(=O)OCC(=O)Nc2ccc(C)cc2[N+](=O)[O-])ccc1O	38*	-5	-2	3	14	1	7
O=C1NC(=S)SC1=Cc1cc(Br)ccc1O	32*	/	/	/	25	96*	52*
CCN(CC)S(=O)(=O)c1ccc(N2CCOCC2)c(NC(=O)c2ccc(C#N)cc2)c1	36*	-5	-8	-4	1	0	9
COc1ccccc1-n1cc(-c2ccc([N+](=O)[O-])cc2)[nH]c1=S	43*	-19	2	-11	22	11	5
Cc1cccc(C)c1NC(=O)C(C)n1c(-c2ccc(=O)[nH]c2)nc2ccccc21 (centres undefined)	40*	/	/	/	-31	37	25
COc1cccc(-c2nc(SC)nc3sc(C(=O)NC(C)(C)C)c(N)c23)c1	37*	-15	0	-2	2	48*	37*
Cc1ccc(Cn2c(C(C)Nc3nc(C)cs3)nc3cc(Cl)c(Cl)cc32)cc1 (centres undefined)	/	-20	10	-10	/	/	/
COc1cc(C#N)ccc1OC(=O)C1CCN(C(=O)c2ccc(F)cc2)CC1	1	-3	-8	11	3	/	/
NS(=O)(=O)c1ccc2c(c1)C(=NO)c1cc(S(N)(=O)=O)ccc1-2	1	1	-1	-14	-122	/	/
Cc1ccc(OCC(=O)NCCCNC(=O)c2ccncc2)cc1C	0	-22	2	10	8	/	/
Cc1cc(C)c2cc(C#N)c(SCC(=O)Nc3cc(C)on3)nc2c1	50*	-6	2	-1	-61	-14	6
O=[N+]([O-])c1ccc(S(=O)(=O)CC2CSc3nc4ccccc4n32)cc1 (centres undefined)	1	-2	11	-3	9	/	/
CC(C(=O)c1ccc(Br)cc1)[n+]1cccc2ccccc21 (centres undefined)	52*	-3	-3	-7	-43	18	22
O=C(Nc1cc(Cl)ccc1-n1cncn1)c1ccc([N+](=O)[O-])o1	-42	0	2	6	1	/	/
COc1cc(Cn2c3ccc(NC(=O)CCc4ccccc4)cc3c(=O)n2C)ccc1F	33*	/	/	/	-458	4	5
O=S1(=O)CCS(=O)(=O)C1c1ccccc1	2	5	7	0	22	/	/
CCOc1ccc(Cn2c3ccc(OC)cc3c3nc4ccccc4nc32)cc1OC	42*	3	4	3	30	68*	48*
Cc1sc(-c2ccccn2)nc1OC(=O)c1ccc(F)cc1F	51*	/	/	/	-32	50*	69*
CCn1c(NCc2ccc(N(C)C)cc2)nc2ccccc21	-4	-6	0	-6	34	/	/
COC(=O)CSc1nc2cc(OC)ccc2cc1C#N	37*	24	4	21	-46	16	3
NC(N)=NCCCS(=O)(=O)Nc1ccc(Nc2c3ccccc3nc3cc([N+](=O)[O-])ccc23)cc1	51*	/	/	/	25	35	6
CCN(CC)CCNc1ccc(CO)c2oc3cc(Cl)ccc3c(=O)c12	48*	/	/	/	35	55*	35*
